# Laboratory results reported in publication PMC5508980 (Molecular nutrition & food research, 2017).
# Assays:
# recombinant HDAC7 = molecular target: T1, recombinant HDAC7 (Homo sapiens, UniProt Q8WUI4); assay: Recombinant HDAC activity assay; assay type: biochemical; details: recombinant protein incubated with 50 µM compound, 2 hrs
# T1 sequence (Q8WUI4 1-952): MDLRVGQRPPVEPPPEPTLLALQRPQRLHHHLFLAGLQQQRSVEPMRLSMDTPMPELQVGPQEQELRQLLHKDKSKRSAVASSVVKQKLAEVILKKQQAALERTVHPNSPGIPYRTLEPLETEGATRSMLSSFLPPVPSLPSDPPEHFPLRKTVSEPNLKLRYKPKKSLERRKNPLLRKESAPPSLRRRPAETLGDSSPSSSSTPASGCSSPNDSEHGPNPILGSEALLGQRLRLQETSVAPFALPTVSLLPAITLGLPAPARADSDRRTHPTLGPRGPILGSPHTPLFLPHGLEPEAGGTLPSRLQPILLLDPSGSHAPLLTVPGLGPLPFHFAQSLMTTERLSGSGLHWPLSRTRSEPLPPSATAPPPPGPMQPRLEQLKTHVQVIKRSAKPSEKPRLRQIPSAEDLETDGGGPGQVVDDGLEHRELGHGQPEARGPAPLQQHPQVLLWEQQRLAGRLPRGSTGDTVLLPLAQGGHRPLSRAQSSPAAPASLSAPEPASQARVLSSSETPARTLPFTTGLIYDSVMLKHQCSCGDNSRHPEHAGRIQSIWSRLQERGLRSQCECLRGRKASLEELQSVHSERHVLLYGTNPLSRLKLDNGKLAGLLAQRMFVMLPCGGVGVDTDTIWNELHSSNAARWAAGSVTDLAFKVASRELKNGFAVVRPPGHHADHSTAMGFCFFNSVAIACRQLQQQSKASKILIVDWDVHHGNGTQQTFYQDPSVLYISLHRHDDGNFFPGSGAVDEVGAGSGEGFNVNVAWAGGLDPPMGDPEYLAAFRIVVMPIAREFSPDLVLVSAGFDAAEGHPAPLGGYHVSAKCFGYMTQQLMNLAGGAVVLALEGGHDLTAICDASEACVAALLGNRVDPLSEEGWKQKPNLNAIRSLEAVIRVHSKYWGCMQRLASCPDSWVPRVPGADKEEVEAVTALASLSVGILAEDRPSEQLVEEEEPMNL
# recombinant HDAC1 = recombinant HDAC1 (Homo sapiens, UniProt Q13547); assay: Recombinant HDAC activity assay; assay type: biochemical; details: for remaining activity at 50 µM: 2 h, read-out: % HDAC activity, Class I HDACs, 1; for % HDAC activity, Class I HDACs, 1: recombinant protein incubated with 50 µM compound, 2 hrs
# Sequence of recombinant HDAC1 (Q13547 whole entry): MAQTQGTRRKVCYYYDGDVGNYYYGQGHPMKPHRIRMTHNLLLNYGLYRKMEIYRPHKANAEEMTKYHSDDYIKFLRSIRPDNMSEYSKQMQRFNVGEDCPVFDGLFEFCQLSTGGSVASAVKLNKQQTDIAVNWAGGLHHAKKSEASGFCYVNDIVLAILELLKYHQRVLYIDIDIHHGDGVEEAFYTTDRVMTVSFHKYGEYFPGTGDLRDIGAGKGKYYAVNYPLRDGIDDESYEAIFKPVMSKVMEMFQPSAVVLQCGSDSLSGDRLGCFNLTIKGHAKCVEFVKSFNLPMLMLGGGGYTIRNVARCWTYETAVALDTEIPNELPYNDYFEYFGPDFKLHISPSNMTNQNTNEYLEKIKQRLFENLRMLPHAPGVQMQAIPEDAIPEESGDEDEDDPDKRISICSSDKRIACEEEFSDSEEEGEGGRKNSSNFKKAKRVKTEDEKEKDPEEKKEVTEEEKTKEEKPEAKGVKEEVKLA
# Class I HDAC = assay: HDAC activity assay, class I substrate, bovine heart tissue lysate; assay type: biochemical; details: 2 hours treatment
# Summary of the method: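 Bovine heart lysate prepared in PBS pH 7.4 with 0.5% Triton X-100, 300 mM NaCl and protease/phosphatase inhibitors, then clarified; 30 µg protein/well in PBS. Test compound at semi-log increasing concentrations for 2 h, then class-specific AMC-acyl-lysine substrate (1 mM DMSO stock) for 2 h at 37 °C.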
# recombinant HDAC8 = molecular target: T2, recombinant HDAC8 (Homo sapiens, UniProt Q9BY41); assay: Recombinant HDAC activity assay; assay type: biochemical; details: for remaining activity at 50 µM: 2 h, read-out: % HDAC activity, Class I HDACs, 8; for % HDAC activity, Class I HDACs, 8: recombinant protein incubated with 50 µM compound, 2 hrs
# T2 sequence (Q9BY41 1-377): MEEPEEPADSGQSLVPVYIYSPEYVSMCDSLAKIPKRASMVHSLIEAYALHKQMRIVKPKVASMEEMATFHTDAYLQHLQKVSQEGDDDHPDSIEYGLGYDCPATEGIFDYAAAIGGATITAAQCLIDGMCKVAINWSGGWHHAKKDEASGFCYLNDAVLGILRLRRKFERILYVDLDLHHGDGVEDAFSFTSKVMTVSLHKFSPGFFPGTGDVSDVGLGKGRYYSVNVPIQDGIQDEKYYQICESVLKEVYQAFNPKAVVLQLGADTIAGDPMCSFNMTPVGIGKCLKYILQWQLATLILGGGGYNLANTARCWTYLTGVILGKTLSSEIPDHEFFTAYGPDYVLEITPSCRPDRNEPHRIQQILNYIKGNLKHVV
# recombinant HDAC2 = recombinant HDAC2 (Homo sapiens, UniProt Q92769); assay: Recombinant HDAC activity assay; assay type: biochemical; details: for remaining activity at 50 µM: 2 h, read-out: % HDAC activity, Class I HDACs, 2
# Sequence of recombinant HDAC2 (Q92769 whole entry): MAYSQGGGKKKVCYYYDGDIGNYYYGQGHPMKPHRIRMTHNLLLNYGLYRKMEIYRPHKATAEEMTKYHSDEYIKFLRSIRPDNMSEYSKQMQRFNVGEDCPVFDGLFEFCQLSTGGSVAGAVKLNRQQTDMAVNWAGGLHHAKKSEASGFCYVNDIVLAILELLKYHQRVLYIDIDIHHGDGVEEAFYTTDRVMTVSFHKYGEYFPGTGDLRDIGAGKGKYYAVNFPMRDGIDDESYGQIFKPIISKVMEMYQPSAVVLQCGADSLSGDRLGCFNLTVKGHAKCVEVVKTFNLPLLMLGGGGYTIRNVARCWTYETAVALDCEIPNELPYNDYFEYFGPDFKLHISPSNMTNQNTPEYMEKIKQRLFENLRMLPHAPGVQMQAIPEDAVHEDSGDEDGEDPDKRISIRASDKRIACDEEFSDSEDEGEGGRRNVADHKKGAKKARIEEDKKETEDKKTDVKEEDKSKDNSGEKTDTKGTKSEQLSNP
# recombinant HDAC3 = recombinant HDAC3 (Homo sapiens, UniProt O15379); assay: Recombinant HDAC activity assay; assay type: biochemical; details: for remaining activity at 50 µM: 2 h, read-out: % HDAC activity, Class I HDACs, 3; for % HDAC activity, Class I HDACs, 3: recombinant protein incubated with 50 µM compound, 2 hrs
# Sequence of recombinant HDAC3 (O15379 whole entry): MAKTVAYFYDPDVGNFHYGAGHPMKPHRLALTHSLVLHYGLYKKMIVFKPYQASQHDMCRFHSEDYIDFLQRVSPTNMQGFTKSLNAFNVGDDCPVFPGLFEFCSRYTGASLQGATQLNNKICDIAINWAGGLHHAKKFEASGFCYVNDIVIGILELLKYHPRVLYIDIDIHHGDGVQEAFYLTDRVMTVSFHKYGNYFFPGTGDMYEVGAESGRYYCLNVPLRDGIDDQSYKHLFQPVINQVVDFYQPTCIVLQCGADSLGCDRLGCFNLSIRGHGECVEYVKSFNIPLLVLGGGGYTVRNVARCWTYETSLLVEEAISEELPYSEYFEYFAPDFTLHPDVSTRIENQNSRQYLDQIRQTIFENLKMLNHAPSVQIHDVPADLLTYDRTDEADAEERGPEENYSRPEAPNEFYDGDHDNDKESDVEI
# Sequence of recombinant HDAC3 (Q9Y618 395-489 partner limits assumed): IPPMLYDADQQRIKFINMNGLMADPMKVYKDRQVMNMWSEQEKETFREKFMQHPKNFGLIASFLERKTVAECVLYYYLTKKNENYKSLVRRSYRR
# recombinant HDAC4 = recombinant HDAC4 (Homo sapiens, UniProt P56524); assay: Recombinant HDAC activity assay; assay type: biochemical; details: recombinant protein incubated with 50 µM compound, 2 hrs
# Sequence of recombinant HDAC4 (P56524 whole entry): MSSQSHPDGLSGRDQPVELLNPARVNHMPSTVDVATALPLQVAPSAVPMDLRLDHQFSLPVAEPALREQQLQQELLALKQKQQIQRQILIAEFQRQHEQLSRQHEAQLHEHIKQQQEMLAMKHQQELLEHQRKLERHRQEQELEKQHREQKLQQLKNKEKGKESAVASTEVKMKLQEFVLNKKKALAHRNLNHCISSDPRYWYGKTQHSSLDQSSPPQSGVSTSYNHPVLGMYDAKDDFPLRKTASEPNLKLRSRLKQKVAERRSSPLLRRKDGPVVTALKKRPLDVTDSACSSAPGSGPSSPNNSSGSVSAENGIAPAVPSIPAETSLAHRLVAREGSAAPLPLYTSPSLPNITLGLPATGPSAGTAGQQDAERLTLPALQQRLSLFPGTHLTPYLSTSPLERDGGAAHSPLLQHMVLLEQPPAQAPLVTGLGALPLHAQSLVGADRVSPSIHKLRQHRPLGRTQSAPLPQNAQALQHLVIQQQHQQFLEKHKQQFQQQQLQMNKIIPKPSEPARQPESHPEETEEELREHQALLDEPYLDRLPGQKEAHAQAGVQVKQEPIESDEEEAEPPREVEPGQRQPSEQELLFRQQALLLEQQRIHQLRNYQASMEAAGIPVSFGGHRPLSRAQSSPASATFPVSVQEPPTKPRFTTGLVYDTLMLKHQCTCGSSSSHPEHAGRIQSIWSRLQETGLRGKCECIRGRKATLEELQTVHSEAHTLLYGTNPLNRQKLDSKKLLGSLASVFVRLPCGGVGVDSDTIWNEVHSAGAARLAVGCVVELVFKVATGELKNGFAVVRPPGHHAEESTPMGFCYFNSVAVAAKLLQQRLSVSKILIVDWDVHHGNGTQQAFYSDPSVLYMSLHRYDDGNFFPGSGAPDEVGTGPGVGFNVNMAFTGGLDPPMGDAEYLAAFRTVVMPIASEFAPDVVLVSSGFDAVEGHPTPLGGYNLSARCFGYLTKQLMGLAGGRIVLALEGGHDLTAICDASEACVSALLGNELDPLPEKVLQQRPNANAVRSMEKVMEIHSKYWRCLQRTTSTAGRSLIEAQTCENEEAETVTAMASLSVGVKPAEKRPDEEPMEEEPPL
# recombinant HDAC10 = molecular target: T3, recombinant HDAC10 (Homo sapiens, UniProt Q969S8); assay: Recombinant HDAC activity assay; assay type: biochemical; details: for % HDAC activity, Class IIb HDACs, 10: recombinant protein incubated with 50 µM compound, 2 hrs; for remaining activity at 50 µM: 2 h, read-out: % HDAC activity, Class IIb HDACs, 10
# T3 sequence (Q969S8 1-669): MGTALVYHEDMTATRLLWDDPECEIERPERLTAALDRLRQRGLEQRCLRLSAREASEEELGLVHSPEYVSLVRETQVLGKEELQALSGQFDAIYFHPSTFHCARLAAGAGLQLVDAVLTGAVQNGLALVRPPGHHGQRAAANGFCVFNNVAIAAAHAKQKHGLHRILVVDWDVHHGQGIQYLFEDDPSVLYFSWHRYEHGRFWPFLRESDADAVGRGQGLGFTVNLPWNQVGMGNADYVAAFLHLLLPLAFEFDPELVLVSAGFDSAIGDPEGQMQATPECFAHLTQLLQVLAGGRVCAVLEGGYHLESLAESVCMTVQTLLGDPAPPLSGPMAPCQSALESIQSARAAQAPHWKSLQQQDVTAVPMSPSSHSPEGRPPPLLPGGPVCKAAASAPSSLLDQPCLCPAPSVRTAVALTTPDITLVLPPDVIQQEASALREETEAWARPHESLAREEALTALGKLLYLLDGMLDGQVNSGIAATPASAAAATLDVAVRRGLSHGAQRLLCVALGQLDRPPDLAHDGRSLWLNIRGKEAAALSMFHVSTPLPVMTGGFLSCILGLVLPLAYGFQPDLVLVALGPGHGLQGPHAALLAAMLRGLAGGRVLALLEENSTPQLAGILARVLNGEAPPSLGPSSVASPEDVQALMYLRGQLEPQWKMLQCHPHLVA
# recombinant HDAC5 = recombinant HDAC5 (Homo sapiens, UniProt Q9UQL6); assay: Recombinant HDAC activity assay; assay type: biochemical; details: for remaining activity at 50 µM: 2 h, read-out: % HDAC activity, Class IIa HDACs, 5
# Sequence of recombinant HDAC5 (Q9UQL6 whole entry): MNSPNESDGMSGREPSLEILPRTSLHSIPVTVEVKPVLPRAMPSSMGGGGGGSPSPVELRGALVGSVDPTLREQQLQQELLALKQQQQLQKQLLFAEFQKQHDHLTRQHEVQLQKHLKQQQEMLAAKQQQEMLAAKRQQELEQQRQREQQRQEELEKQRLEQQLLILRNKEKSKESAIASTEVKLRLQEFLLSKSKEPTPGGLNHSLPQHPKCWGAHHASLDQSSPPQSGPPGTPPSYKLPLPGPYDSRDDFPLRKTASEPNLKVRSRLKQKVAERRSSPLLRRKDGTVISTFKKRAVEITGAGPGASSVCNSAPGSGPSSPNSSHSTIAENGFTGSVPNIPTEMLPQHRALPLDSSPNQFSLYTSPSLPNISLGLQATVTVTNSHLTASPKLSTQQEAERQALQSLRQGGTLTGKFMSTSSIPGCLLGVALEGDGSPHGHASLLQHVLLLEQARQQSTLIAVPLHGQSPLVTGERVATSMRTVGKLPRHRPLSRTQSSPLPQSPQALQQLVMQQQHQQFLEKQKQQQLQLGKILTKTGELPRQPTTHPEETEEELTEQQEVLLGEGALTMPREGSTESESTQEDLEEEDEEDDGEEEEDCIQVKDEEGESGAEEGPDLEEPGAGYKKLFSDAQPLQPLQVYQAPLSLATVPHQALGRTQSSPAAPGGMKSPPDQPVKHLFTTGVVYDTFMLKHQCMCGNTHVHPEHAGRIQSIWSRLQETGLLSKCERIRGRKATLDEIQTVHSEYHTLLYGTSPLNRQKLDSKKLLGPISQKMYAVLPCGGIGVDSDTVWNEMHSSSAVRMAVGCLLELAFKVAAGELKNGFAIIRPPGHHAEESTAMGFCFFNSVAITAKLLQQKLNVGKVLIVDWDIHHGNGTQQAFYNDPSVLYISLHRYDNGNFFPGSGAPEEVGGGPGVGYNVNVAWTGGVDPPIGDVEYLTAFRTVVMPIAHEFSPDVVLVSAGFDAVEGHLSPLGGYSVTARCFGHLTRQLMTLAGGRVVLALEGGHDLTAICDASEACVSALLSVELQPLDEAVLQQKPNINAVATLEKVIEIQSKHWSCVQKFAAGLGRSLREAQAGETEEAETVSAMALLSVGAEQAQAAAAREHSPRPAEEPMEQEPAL
# [1] = system: HDAC activity in bovine cardiac tissue; assay: Natural product library screen with class-selective HDAC substrates; assay type: biochemical; details: 2 hours treatment
# Summary of the method: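 The screen covered 131 natural compounds against bovine cardiac tissue lysate at 30 µg protein/well in PBS (pH 7.4 lysis buffer with Triton X-100 and NaCl). Test compound for 2 h, then separate class I, IIa or IIb fluorogenic acyl-lysine-AMC substrates for 2 h at 37 °C. Developer (Triton X-100, 3 µM TSA, 0.75 mg/ml trypsin) for 20 min; fluorescence read at 360/460 nm.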
# H9c2 cells = assay: Acetyl-H3K9/14 immunoblot of whole cell extract; assay type: cell-based, rat; details: H9c2 myocytes, 50 µM, 2 hours
# Summary of the method: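 H9c2 cells were grown in DMEM with 10% FBS and treated at 90% confluence for 2 h with test compound or DMSO, with TSA as positive control. Washed in ice-cold PBS, lysed in PBS pH 7.4 with 0.5% Triton X-100 and 300 mM NaCl plus inhibitors, sonicated and clarified. SDS-PAGE, nitrocellulose, acetyl-H3K9/14 and total H3 antibodies, chemiluminescence; densitometry; ANOVA with Tukey.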
# recombinant HDAC9 = recombinant HDAC9 (Homo sapiens, UniProt Q9UKV0); assay: Recombinant HDAC activity assay; assay type: biochemical; details: for remaining activity at 50 µM: 2 h, read-out: % HDAC activity, Class IIa HDACs, 9
# Sequence of recombinant HDAC9 (Q9UKV0 whole entry): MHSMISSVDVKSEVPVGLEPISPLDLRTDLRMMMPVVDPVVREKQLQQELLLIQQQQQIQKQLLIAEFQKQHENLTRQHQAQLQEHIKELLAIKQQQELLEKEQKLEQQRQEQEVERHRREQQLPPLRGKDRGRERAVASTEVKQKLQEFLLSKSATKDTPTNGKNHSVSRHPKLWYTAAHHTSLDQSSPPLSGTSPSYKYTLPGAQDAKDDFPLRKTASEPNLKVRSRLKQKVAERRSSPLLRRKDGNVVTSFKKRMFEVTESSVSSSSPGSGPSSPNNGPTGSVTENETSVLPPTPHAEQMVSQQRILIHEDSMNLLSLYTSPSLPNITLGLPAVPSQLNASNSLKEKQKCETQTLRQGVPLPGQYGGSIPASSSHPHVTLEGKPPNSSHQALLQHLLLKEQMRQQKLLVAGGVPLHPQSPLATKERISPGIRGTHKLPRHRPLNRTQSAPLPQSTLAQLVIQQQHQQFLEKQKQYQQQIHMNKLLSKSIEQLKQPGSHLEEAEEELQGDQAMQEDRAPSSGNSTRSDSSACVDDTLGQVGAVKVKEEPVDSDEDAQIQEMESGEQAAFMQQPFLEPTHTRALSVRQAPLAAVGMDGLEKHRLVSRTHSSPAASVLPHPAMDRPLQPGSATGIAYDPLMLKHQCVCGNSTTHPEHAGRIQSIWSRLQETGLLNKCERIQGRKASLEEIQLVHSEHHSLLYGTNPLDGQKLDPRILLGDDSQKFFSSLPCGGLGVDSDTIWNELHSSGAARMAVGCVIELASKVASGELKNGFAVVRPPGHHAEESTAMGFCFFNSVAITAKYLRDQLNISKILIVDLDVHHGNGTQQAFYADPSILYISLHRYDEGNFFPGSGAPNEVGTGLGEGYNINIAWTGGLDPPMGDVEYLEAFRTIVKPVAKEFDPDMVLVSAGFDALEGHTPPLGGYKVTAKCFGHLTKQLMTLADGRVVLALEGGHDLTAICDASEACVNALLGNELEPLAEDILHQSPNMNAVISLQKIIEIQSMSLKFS
# recombinant HDAC6 = molecular target: T4, recombinant HDAC6 (Homo sapiens, UniProt Q9UBN7); assay: Recombinant HDAC activity assay; assay type: biochemical; details: recombinant protein incubated with 50 µM compound, 2 hrs
# T4 sequence (Q9UBN7 1-1215): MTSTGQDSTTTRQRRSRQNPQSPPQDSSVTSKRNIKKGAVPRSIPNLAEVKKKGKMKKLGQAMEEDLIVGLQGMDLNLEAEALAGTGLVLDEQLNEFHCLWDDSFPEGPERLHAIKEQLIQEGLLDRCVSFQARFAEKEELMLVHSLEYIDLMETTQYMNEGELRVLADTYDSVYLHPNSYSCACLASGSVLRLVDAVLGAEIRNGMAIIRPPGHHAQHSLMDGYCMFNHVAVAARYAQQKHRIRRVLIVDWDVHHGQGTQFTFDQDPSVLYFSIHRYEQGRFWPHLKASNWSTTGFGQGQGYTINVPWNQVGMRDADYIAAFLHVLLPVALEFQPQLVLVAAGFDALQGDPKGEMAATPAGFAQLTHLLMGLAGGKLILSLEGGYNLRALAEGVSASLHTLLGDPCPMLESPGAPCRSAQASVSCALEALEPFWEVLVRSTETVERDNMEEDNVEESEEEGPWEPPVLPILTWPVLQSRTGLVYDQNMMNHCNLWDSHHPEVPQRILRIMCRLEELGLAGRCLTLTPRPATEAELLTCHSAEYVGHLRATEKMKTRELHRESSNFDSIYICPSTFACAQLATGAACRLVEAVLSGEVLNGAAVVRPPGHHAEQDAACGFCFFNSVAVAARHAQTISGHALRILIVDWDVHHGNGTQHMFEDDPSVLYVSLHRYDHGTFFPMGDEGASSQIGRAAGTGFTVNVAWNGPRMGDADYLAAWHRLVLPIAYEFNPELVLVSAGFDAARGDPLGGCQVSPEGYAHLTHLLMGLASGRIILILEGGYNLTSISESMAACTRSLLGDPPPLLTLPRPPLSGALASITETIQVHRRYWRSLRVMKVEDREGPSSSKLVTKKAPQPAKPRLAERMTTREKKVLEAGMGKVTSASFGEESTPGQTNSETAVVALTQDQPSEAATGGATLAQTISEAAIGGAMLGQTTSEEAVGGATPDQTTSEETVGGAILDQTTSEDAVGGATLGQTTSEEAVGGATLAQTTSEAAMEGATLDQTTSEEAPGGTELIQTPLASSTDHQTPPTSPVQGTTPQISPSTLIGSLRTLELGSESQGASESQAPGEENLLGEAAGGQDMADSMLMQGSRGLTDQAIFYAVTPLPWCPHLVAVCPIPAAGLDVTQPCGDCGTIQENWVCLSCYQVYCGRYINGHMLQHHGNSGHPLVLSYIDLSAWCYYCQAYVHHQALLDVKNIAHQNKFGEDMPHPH
# [2] = recombinant protein incubated with 50 µM compound, 2 hrs
Compound,"% HDAC activity, Class IIa HDACs, 7 (recombinant HDAC7)",remaining activity at 50 µM (recombinant HDAC1) [%],"class I HDAC activity, effect in words (Class I HDAC)",remaining activity at 50 µM (recombinant HDAC8) [%],remaining activity at 50 µM (recombinant HDAC2) [%],remaining activity at 50 µM (recombinant HDAC3) [%],"% HDAC activity, Class I HDACs, 8 (recombinant HDAC8) [%]",also measured
O=c1cc(-c2ccc(O)cc2)oc2cc(O)cc(O)c12 [Apigenin],-,76.4,only inhibit class I HDAC activity,76.5,90.4,72.7,,
"O=C(O[C@@H]1Cc2c(O)cc(O)cc2O[C@@H]1c1cc(O)c(O)c(O)c1)c1cc(O)c(O)c(O)c1 [EGCG, epigallocatechin gallate]",-,,,,,,89.1,"% HDAC activity, Class IIa HDACs, 4 (recombinant HDAC4): 82.5%; % HDAC activity, Class IIb HDACs, 10 (recombinant HDAC10): 91.2%"
Cc1cc2c(C(C)C)c(O)c(O)c(C=O)c2c(O)c1-c1c(C)cc2c(C(C)C)c(O)c(O)c(C=O)c2c1O [Gossypol],-,42.6,,40.7,15.1,42.1,,"remaining activity at 50 µM (recombinant HDAC5): 51.5%; catalytic HDAC activity across class I, IIa and IIb substrates, effect in words [1]: dose-dependent pan-HDAC inhibition; remaining activity at 50 µM (recombinant HDAC10): 42.6%; acetylation of histone 3 on lysine 9/14 (Ac-H3 K9/14) via immunoblot (H9c2 cells): increased; remaining activity at 50 µM (recombinant HDAC9): 44.5%"
O=c1cc(-c2ccc(O)c(O)c2)oc2cc(O)cc(O)c12 [Luteolin],-,60.7,,52.8,49.5,51.4,,"remaining activity at 50 µM (recombinant HDAC5): 59.5%; catalytic HDAC activity across class I, IIa and IIb substrates, effect in words [1]: dose-dependent pan-HDAC inhibition; remaining activity at 50 µM (recombinant HDAC10): 55.9%; remaining activity at 50 µM (recombinant HDAC9): 52.3%"
"Nc1ccccc1NC(=O)c1ccc(CNc2nccc(-c3cccnc3)n2)cc1 [MGCD, MGCD0103, reference compound]",,,only inhibited class I HDAC activity,,,,,
COc1cc2c(cc1OC)-c1cc3ccc(OC)c(OC)c3c[n+]1CC2 [Palmatine],-,,only inhibit class I HDAC activity,,,,40.9,"% HDAC activity, Class I HDACs, 1 (recombinant HDAC1): 44.8%; % HDAC activity, Class I HDACs, 2 (recombinant HDAC2; [2]): 17.5%; % HDAC activity, Class I HDACs, 3 (recombinant HDAC3): 47.1%"
Myricitrin,-,,,,,,65.4,"% HDAC activity, Class I HDACs, 1 (recombinant HDAC1): 75.1%; % HDAC activity, Class IIa HDACs, 4 (recombinant HDAC4): 93.5%; % HDAC activity, Class IIb HDACs, 6 (recombinant HDAC6): 87.2%; % HDAC activity, Class IIa HDACs, 5 (recombinant HDAC5; [2]): 68.3%; % HDAC activity, Class IIb HDACs, 10 (recombinant HDAC10): 67.0%; % HDAC activity, Class I HDACs, 3 (recombinant HDAC3): 67.7%; % HDAC activity, Class IIa HDACs, 9 (recombinant HDAC9; [2]): 69.3%"
